Assay results published in ChEMBL document CHEMBL4138128, “Structural design, synthesis and pharmacological evaluation of thiazoles against Trypanosoma cruzi” (Eur J Med Chem, 2017).
Activity calls are given as the source filed them. The calls are words filed in the database; no cut-off is given here.

Assays:
[1] = Cytotoxicity against mouse J774 cells assessed as reduction in cell viability after 72 hrs by alamar blue assay; assay type: cell-based
In short: (§1)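 H9c2 or J774 cells (1 x 10^4/well) in DMEM/10% FBS preincubated 24 h, then exposed 72 h to six concentrations (0.41 to 100 µM) in triplicate, DMSO under 1%. Viability by AlamarBlue, read after 6 h at 570/600 nm; CC50 from three independent experiments; gentian violet positive control.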

Trypanosoma cruzi [2] = experiment: Antitrypanosomal activity against bloodstream trypomastigote stage of Trypanosoma cruzi Y infected in monkey LLC-MK2 cells assessed as reduction in parasite motility measured after 24 hrs by neubauer chamber method; assay type: functional, organism-based; details: LLC-MK2, 24 h
In short: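 Y strain trypomastigotes from LLC-MK2 supernatants, 4x10^5/well, incubated 24 h at 37°C, 5% CO2 with five concentrations; viable parasites counted by motility in Neubauer chamber. Inhibition versus untreated cultures; IC50 by non-linear regression; benznidazole reference.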

[3] = Cytotoxicity against rat H9c2 cells assessed as reduction in cell viability after 72 hrs by alamar blue assay; assay type: cell-based; in short: as §1
Trypanosoma cruzi [4] = experiment: Antitrypanosomal activity against bloodstream trypomastigote stage of Trypanosoma cruzi Y infected in Balb/c mouse macrophages assessed as reduction in number of infected cells at 0.5 uM measured after 3 days by hoeschst staining based confocal microscopic method; assay type: functional, organism-based; details: 5 uM, in the assay text read “at 5 uM” for “at 0.5 uM”
In short: (§2)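 BALB/c peritoneal macrophages (5x10^4/well) in DMEM/10% FBS, infected with trypomastigotes (10:1) for 2 h, washed, held 24 h, then treated 72 h (test at 8, 2, 0.5 µM; benznidazole 5 µM control). Formaldehyde-fixed, Hoechst-stained, imaged by confocal high-content microscopy for infected cells and amastigotes per 100 cells; six determinations; ANOVA with Bonferroni.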

Trypanosoma cruzi [5] = experiment: (§3) Antitrypanosomal activity against bloodstream trypomastigote stage of Trypanosoma cruzi Y infected in Balb/c mouse assessed as reduction in blood parasitaemia at 100 mg/kg, po qd administered for 5 consecutive days starting from day 5 post infection measured on day 8 post infection relative to control; assay type: functional; design: scale not given: the % may be the effect or the level left
In short: (§4)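 Female BALB/c mice (18-22 g, 6-8 weeks) infected i.p. with 10^4 Y strain bloodstream trypomastigotes in saline; six per group. From day 5, oral dosing once daily for 5 days; vehicle saline with 20% DMSO. Parasitaemia counted as motile parasites in 5 µL tail-vein blood; reduction = (vehicle mean − treated mean)/vehicle mean × 100. Mortality followed to 30 days post-treatment.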

Trypanosoma cruzi [6] = experiment: Antitrypanosomal activity against bloodstream trypomastigote stage of Trypanosoma cruzi Y infected in Balb/c mouse macrophages assessed as reduction in number of intracellular amastigotes at 0.5 uM measured after 3 days by hoeschst staining based confocal microscopic method; assay type: functional, organism-based; details: 5 uM, in the assay text read “at 5 uM” for “at 0.5 uM”; in short: as §2
Mus musculus = experiment: Toxicity in Balb/c mouse infected with Trypanosoma cruzi Y trypomastigotes assessed as behavioral alteration at 100 mg/kg, po qd administered for 5 consecutive days starting from day 5 post infection; assay type: organism-based; details: in vivo; in short: as §4
Trypanosoma cruzi [7] = experiment: as §3, with “12” for “8”; assay type: functional; design: scale not given: the % may be the effect or the level left; in short: as §4
Trypanosoma cruzi [8] = experiment: Antitrypanosomal activity against bloodstream trypomastigote stage of Trypanosoma cruzi Y infected in Balb/c mouse assessed as protection against mouse mortality at 100 mg/kg, po qd administered for 5 consecutive days starting from day 5 post infection measured up to 30 days post treatment; assay type: functional, organism-based; in short: as §4

With `O=C(Cn1ccnc1[N+](=O)[O-])NCc1ccccc1` [BENZNIDAZOLE] the CC50 at 72 h [1] was greater than 50 µM, the IC50 (Trypanosoma cruzi [2]) was 10.6 µM and the CC50 at 72 h [3] was greater than 50 µM. The Activity (Trypanosoma cruzi [4]) was “Active”, the Activity (Trypanosoma cruzi [5]) was greater than 99% and the Activity (Trypanosoma cruzi [6]) was “Active”. The Activity (Mus musculus) was “Non-Toxic”, the Activity (Trypanosoma cruzi [7]) was greater than 99% and the Activity (Trypanosoma cruzi [8]) was “Active”.
